This passage reports Drug uptake and Drug metabolism results from ChEMBL document CHEMBL4715800, “Synthesis and Antiviral Evaluation of Octadecyloxyethyl Benzyl 9-[(2-Phosphonomethoxy)ethyl]guanine (ODE-Bn-PMEG), a Potent Inhibitor of Transient HPV DNA Amplification” (J Med Chem, 2016).

Holding throughout (assay type): ADME, cell-based
A short description of data set [1]: Drug uptake in HFF cells at 1 uM incubated for 1 to 48 hrs using [14C]-labelled compound by liquid scintillation counting. The settings on record: human, time 1-48 hrs. In outline:
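HFF cells exposed to 1 μM [14C]-labelled compound for 1 to 48 h. Cell-associated radioactivity measured in duplicate to assess uptake.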

Data set [2] can be described thus: Drug metabolism in HFF cells assessed as PMEGpp levels at 1 uM measured for 14 days using [14C]-labelled compound by liquid scintillation counting. The conditions noted are these: human, 336 h, TDE = time-dependent effect, time 14 day. In outline: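 After 48 h exposure to 1 μM [14C]-labelled compound, drug removed from HFF cells. Persistence of intracellular PMEGpp followed over time; average of two separate determinations.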

Data set [3] in a line: Drug metabolism in HFF cells assessed as PMEGp levels at 1 uM incubated for 48 hrs using [14C]-labelled compound by liquid scintillation counting. The conditions noted are these: human. The method in brief: (§1)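 HFF cells exposed for 48 h to 1 μM [14C]-labelled compound, then drug removed. Intracellular PMEG, PMEGp and PMEGpp measured. Values are the average of two separate determinations.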

Data set [4] is described as follows: Drug metabolism in HFF cells assessed as PMEG levels at 1 uM incubated for 48 hrs using [14C]-labelled compound by liquid scintillation counting. The conditions noted are these: human. The method in brief:
as §1

Data set [5] in a line: Drug level in HFF cells treated with 1 uM [14C]-labelled ODE-Bn-PMEG assessed as compound levels incubated for 48 hrs by liquid scintillation counting. The settings on record: human.

In the case of `CCCCCCCCCCCCCCCCCCOCCOP(=O)(COCCn1cnc2c(=O)[nH]c(N)nc21)OCc1ccccc1` (stereo unspecified), the Drug uptake entry in data set [1] (TDE = time-dependent effect) is “Tde”; in data set [3], “Metabolite_Detected”; in data set [4] it was “Metabolite_Detected”. Besides, the Drug metabolism result in data set [2] is reported as “Tde”.
With `Nc1nc2c(ncn2CCOCP(=O)(O)O)c(=O)[nH]1` [GS-438], the Drug uptake result in data set [1] and in data set [5] was “Active” each time.
